Calls of active or inactive are those of the source. No cut-off for these calls is given here.
What was measured:
[1] = target: T1, Aminopeptidase N (Sus scrofa, UniProt P15145); assay: Inhibition of pig kidney microsomes aminopeptidase N
T1 sequence (P15145 whole entry): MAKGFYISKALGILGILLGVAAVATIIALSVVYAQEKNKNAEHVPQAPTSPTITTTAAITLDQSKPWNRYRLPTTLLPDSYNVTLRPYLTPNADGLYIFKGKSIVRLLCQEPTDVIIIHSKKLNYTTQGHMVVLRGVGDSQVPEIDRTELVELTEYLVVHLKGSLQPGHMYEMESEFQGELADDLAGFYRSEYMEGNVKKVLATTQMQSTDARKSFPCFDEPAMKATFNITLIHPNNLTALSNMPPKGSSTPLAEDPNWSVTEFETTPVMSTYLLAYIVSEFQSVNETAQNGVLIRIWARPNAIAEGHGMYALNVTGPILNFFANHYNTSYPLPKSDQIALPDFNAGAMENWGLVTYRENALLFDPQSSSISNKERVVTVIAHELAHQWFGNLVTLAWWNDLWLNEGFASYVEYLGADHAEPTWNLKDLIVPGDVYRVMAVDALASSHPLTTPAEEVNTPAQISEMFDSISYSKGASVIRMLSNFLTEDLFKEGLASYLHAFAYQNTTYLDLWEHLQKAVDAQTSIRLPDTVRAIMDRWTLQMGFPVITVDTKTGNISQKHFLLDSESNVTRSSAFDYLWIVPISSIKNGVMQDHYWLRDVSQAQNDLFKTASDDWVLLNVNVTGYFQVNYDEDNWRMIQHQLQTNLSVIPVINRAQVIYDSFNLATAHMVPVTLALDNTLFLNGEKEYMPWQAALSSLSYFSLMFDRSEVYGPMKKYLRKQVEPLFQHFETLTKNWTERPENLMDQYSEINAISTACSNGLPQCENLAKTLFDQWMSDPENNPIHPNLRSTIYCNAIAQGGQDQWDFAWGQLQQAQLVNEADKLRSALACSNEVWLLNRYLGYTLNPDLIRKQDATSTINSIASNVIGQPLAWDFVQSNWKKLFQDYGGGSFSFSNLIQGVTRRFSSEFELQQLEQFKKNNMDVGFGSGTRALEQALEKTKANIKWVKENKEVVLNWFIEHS

[2] = target: 72 kDa type IV collagenase (Homo sapiens, UniProt P08253); assay: Inhibition of MMP2
Outline: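 Gelatinase (MMP-2), substrate and inhibitor in 50 mmol/L sodium borate pH 8.5, 30 min at 37 °C; then 0.03% TNBS added, further 20 min incubation; absorbance read at 450 nm.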

Structure (SMILES)	IC50 [1]	Activity [2]	IC50 [2]
COc1ccc(/C=C/C(=O)N[C@H](C)C(=O)Nc2nnc(-c3ccccc3)s2)cc1	131 µM	inactive	
COc1ccc(/C=C/C(=O)N[C@H](C)C(=O)Nc2nnc(-c3ccc(Cl)cc3)s2)cc1	135 µM	inactive	
COc1ccc(/C=C/C(=O)N[C@H](C)C(=O)Nc2nnc(-c3ccc(C)cc3)s2)cc1	141 µM	inactive	
C[C@@H](NC(=O)/C=C/c1ccc(O)cc1)C(=O)Nc1nnc(-c2ccc([N+](=O)[O-])cc2)s1	54.1 µM	inactive	
COc1ccc(/C=C/C(=O)N[C@H](C)C(=O)Nc2nnc(-c3ccc(F)cc3)s2)cc1	90.7 µM	inactive	
COc1ccc(/C=C/C(=O)N[C@H](C)C(=O)Nc2nnc(-c3ccc(Br)cc3)s2)cc1	108 µM	inactive	
C[C@@H](NC(=O)/C=C/c1ccc(O)cc1)C(=O)Nc1nnc(-c2ccc(Br)cc2)s1	35.3 µM	inactive	
C[C@@H](NC(=O)/C=C/c1ccc(O)cc1)C(=O)Nc1nnc(-c2ccc(Cl)cc2)s1	105 µM	inactive	
COc1ccc(/C=C/C(=O)N[C@H](C)C(=O)Nc2nnc(-c3ccc(OC)cc3)s2)cc1	78.5 µM	inactive	
COc1ccc(/C=C/C(=O)N[C@H](C)C(=O)Nc2nnc(-c3ccc([N+](=O)[O-])cc3)s2)cc1	44.6 µM		297 µM
C[C@@H](NC(=O)/C=C/c1ccc(O)cc1)C(=O)Nc1nnc(-c2ccc(F)cc2)s1	115 µM	inactive	
COc1ccc(-c2nnc(NC(=O)[C@@H](C)NC(=O)/C=C/c3ccc(O)cc3)s2)cc1	68.8 µM	inactive	
CC(C)C[C@H](NC(=O)[C@@H](O)[C@H](N)Cc1ccccc1)C(=O)O [UBENIMEX]			9.5 µM

The next lines start with the values.

IC50 [1]	Activity [2]	IC50 [2]	Structure (SMILES)
84.7 µM	inactive		C[C@@H](NC(=O)/C=C/c1ccccc1)C(=O)Nc1nnc(-c2ccc([N+](=O)[O-])cc2)s1
216 µM	inactive		C[C@@H](NC(=O)/C=C/c1ccccc1)C(=O)Nc1nnc(-c2ccccc2)s1
183 µM	inactive		C[C@@H](NC(=O)/C=C/c1ccccc1)C(=O)Nc1nnc(-c2ccc(F)cc2)s1
206 µM	inactive		Cc1ccc(-c2nnc(NC(=O)[C@@H](C)NC(=O)/C=C/c3ccccc3)s2)cc1
124 µM	inactive		C[C@@H](NC(=O)/C=C/c1ccc(O)cc1)C(=O)Nc1nnc(-c2ccccc2)s1
127 µM	inactive		Cc1ccc(-c2nnc(NC(=O)[C@@H](C)NC(=O)/C=C/c3ccc(O)cc3)s2)cc1
31.4 µM	inactive		COc1ccc(-c2nnc(NC(=O)[C@@H](C)NC(=O)/C=C/c3ccccc3)s2)cc1
115 µM	inactive		C[C@@H](NC(=O)/C=C/c1ccccc1)C(=O)Nc1nnc(-c2ccc(Br)cc2)s1
153 µM	inactive		C[C@@H](NC(=O)/C=C/c1ccccc1)C(=O)Nc1nnc(-c2ccc(Cl)cc2)s1
